Nine compounds from ChEMBL document CHEMBL1130160 (J Med Chem, 1997) can be followed below.

The first assay deals with Rattus norvegicus. Nature of the assay: Minimum effective dose at which significant increase in uterine weight/body weight in rat was determined (in vivo); expressed as % increase relative to ovariectomized (OVX) controls. Type of assay: functional.
Settings: not given; call rule not given here
The essentials: (§1)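 In 75-day OVX Sprague–Dawley rats dosed orally for 4 days, beginning 2 weeks post-ovariectomy with 5–6 rats per group, whole uteri were weighed the morning after fasting. MED is the lowest dose giving a significant (p≤0.05) rise in uterine weight/body weight, expressed as % increase over OVX controls ±SE.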
Turning to `CCSCc1ccc(-c2sc3cc(O)ccc3c2C(=O)c2ccc(OCCN3CCCCC3)cc2)cc1`, the Increase stood at 30.5%.

As to `O=C(c1ccc(OCCN2CCCCC2)cc1)c1c(-c2ccc(O)c3ccccc23)sc2cc(O)ccc12`, the Increase was found to be 59.6%.

For `CC(C)c1ccc(-c2sc3cc(O)ccc3c2C(=O)c2ccc(OCCN3CCCCC3)cc2)cc1`, the Increase is on record as 24.9%.

For the compound `O=C(c1ccc(OCCN2CCCCC2)cc1)c1c(-c2ccc(-c3ccccc3)cc2)sc2cc(O)ccc12`, the Increase is recorded as 50.3%.

Regarding `O=C(c1ccc(OCCN2CCCCC2)cc1)c1c(Cc2ccc(O)cc2)sc2cc(O)ccc12`, the Increase came out at 36.9%.

A further assay deals with MCF7. Description: Inhibition of MCF-7 cell proliferation stimulated by 10e-[…] M 17-beta-estradiol; Not active at the doses tested.
Settings: not given
Type of assay: functional, cell-based, Homo sapiens.
By IC50 is commonly meant the concentration needed to halve the response being measured. Take `Cl.O=C(c1ccc(OCCN2CCCCC2)cc1)c1c(-c2ccc(Cl)cc2)sc2ccccc12`: the 50% inhibitory concentration (IC50) entry is “Not Active”.

`C[C@]12CC[C@@H]3c4ccc(O)cc4CC[C@H]3[C@@H]1CC[C@@H]2O` [ESTRADIOL]: the 50% inhibitory concentration (IC50) result is recorded as “Not Active”.

Another assay concerns Rattus norvegicus. Nature of the assay: Percent decrease in serum cholesterol relative to OVX control at 10 mg/kg in rats. Type of assay: functional.
Settings: not given
The essentials:
(§2)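 OVX Sprague–Dawley rats (75 days old), 5–6 per group, dosed once daily by oral gavage for 4 consecutive days, starting 14 days after ovariectomy. Vehicle was 20% β-hydroxycyclodextrin at 1 mL/kg, or 1.5% carboxymethylcellulose in some cases. Rats were fasted after the last dose and bled by cardiac puncture next morning.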
With `O=C(c1ccc(OCCN2CCCCC2)cc1)c1c(-c2ccc(C(F)(F)F)cc2)sc2cc(O)ccc12`, the Decrease worked out at 71.5%.

As for `O=C(c1ccc(OCCN2CCCCC2)cc1)c1c(Cc2ccc(O)cc2)sc2cc(O)ccc12`, the Decrease is recorded as 54%.

A further assay deals with Rattus norvegicus. Description: Percent protection of bone mineral density in the distal femur of OVX rat at a dose of 0.1 mg/kg/day. Type of assay: functional.
Settings: not given
The essentials: (§3)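 OVX Sprague–Dawley rats (6-month old, or 75-day old in one case) were dosed orally each day for 35 days, starting 4 days after ovariectomy. Digitized X-rays of the right distal femoral metaphysis gave BMD. % protection = (test − OVX)/(sham − OVX) × 100, reported ±SE.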
With `O=C(c1ccc(OCCN2CCCCC2)cc1)c1c(-c2cccc(O)c2)sc2cc(O)ccc12`, the Protection is given as -30.9%.

For the compound `O=C(c1ccc(OCCN2CCCCC2)cc1)c1c(-c2ccc(O)c3ccccc23)sc2cc(O)ccc12`, the Protection turned out to be 42.3%.

A further assay has as its target Estrogen receptor (Homo sapiens, UniProt Q92731+P03372). As to conditions: mcf7.
Compound `O=C(c1ccc(OCCN2CCCCC2)cc1)c1c(-c2cccc(O)c2)sc2cc(O)ccc12` gave an IC50 of 3.2 nM.

`O=C(c1ccc(OCCN2CCCCC2)cc1)c1c(-c2ccc(C(F)(F)F)cc2)sc2cc(O)ccc12` gave an IC50 of 1000 nM.

`CCSCc1ccc(-c2sc3cc(O)ccc3c2C(=O)c2ccc(OCCN3CCCCC3)cc2)cc1` returned an IC50 of 100 nM.

The compound `O=C(c1ccc(OCCN2CCCCC2)cc1)c1c(-c2ccc(O)c3ccccc23)sc2cc(O)ccc12` returned an IC50 of 2 nM.

Take `CC(C)c1ccc(-c2sc3cc(O)ccc3c2C(=O)c2ccc(OCCN3CCCCC3)cc2)cc1`: the IC50 is on record as 30 nM.

As to `O=C(c1ccc(OCCN2CCCCC2)cc1)c1c(-c2ccc(-c3ccccc3)cc2)sc2cc(O)ccc12`, the IC50 was 100 nM.

In turn, `O=C(c1ccc(OCCN2CCCCC2)cc1)c1c(Cc2ccc(O)cc2)sc2cc(O)ccc12` came in with an IC50 of 5 nM.

The next assay relates to Rattus norvegicus. Nature of the assay: Percent protection of bone mineral density in the distal femur of OVX rat at a dose of 0.01 mg/kg/day. Type of assay: functional.
Settings: not given
The essentials:
as §3
As for `O=C(c1ccc(OCCN2CCCCC2)cc1)c1c(-c2ccc(O)c3ccccc23)sc2cc(O)ccc12`, the Protection came out at 35.9%.

The next assay concerns Rattus norvegicus. Description: Minimum effective dose at which significant increase in uterine eosinophil peroxidase (EPO) activity in rat was determined (in vivo). Type of assay: functional. As to conditions: read-out: MED.
On to `O=C(c1ccc(OCCN2CCCCC2)cc1)c1c(-c2cccc(O)c2)sc2cc(O)ccc12`, for which the minimal effective dose is > 10 mg/kg.

With `O=C(c1ccc(OCCN2CCCCC2)cc1)c1c(-c2ccc(C(F)(F)F)cc2)sc2cc(O)ccc12`, the minimal effective dose amounted to 5 mg/kg.

Consider `CCSCc1ccc(-c2sc3cc(O)ccc3c2C(=O)c2ccc(OCCN3CCCCC3)cc2)cc1`, for which the minimal effective dose was 1 mg/kg.

`O=C(c1ccc(OCCN2CCCCC2)cc1)c1c(-c2ccc(O)c3ccccc23)sc2cc(O)ccc12`: the minimal effective dose turned out to be 0.1 mg/kg.

As for `CC(C)c1ccc(-c2sc3cc(O)ccc3c2C(=O)c2ccc(OCCN3CCCCC3)cc2)cc1`, the minimal effective dose came to 1 mg/kg.

Consider `O=C(c1ccc(OCCN2CCCCC2)cc1)c1c(-c2ccc(-c3ccccc3)cc2)sc2cc(O)ccc12`, for which the minimal effective dose was 1 mg/kg.

For the compound `O=C(c1ccc(OCCN2CCCCC2)cc1)c1c(Cc2ccc(O)cc2)sc2cc(O)ccc12`, the minimal effective dose is > 10 mg/kg.

The subject of another assay is Rattus norvegicus. Description: Percent decrease in serum cholesterol relative to OVX control at 0.1 mg/kg in rats.
Settings: not given
Type of assay: functional. The method in brief:
as §2
`O=C(c1ccc(OCCN2CCCCC2)cc1)c1c(-c2ccc(O)c3ccccc23)sc2cc(O)ccc12`: the Decrease is reported as 31.6%.

For the compound `O=C(c1ccc(OCCN2CCCCC2)cc1)c1c(Cc2ccc(O)cc2)sc2cc(O)ccc12`, the Decrease was -17.6%.

The subject of the next assay is Rattus norvegicus. Nature of the assay: Dose required to reduce serum cholesterol by 50% relative to OVX controls was determined (in vivo).
Settings: not given
Type of assay: functional. The method in brief:
as §2
By ED50 is commonly meant the midpoint of the dose-response relation. Turning to `O=C(c1ccc(OCCN2CCCCC2)cc1)c1c(-c2cccc(O)c2)sc2cc(O)ccc12`, the median effective dose (ED50) worked out at 0.8 mg/kg.

The compound `O=C(c1ccc(OCCN2CCCCC2)cc1)c1c(-c2ccc(C(F)(F)F)cc2)sc2cc(O)ccc12` registered an ED50 of 0.4 mg/kg.

On to `CCSCc1ccc(-c2sc3cc(O)ccc3c2C(=O)c2ccc(OCCN3CCCCC3)cc2)cc1`, for which the 50% effect level (ED50) was put at a dose of 2.5 mg/kg.

In the case of `O=C(c1ccc(OCCN2CCCCC2)cc1)c1c(-c2ccc(O)c3ccccc23)sc2cc(O)ccc12`, it took a dose of 1.2 mg/kg to reach the 50% effect level (ED50).

Turning to `CC(C)c1ccc(-c2sc3cc(O)ccc3c2C(=O)c2ccc(OCCN3CCCCC3)cc2)cc1`, the ED50 is 3.6 mg/kg.

Regarding `O=C(c1ccc(OCCN2CCCCC2)cc1)c1c(-c2ccc(-c3ccccc3)cc2)sc2cc(O)ccc12`, the ED50 worked out at 2.4 mg/kg.

Compound `O=C(c1ccc(OCCN2CCCCC2)cc1)c1c(Cc2ccc(O)cc2)sc2cc(O)ccc12` had an ED50 of 4 mg/kg.

The next assay deals with Rattus norvegicus. Nature of the assay: Eosinophil peroxidase activity expressed as Vmax was determined in rat (in vivo). Type of assay: functional.
Settings: not given
The compound `CC(C)c1ccc(-c2sc3cc(O)ccc3c2C(=O)c2ccc(OCCN3CCCCC3)cc2)cc1` had an Increase of 33.3 Vmax.

In the next assay the test system is Rattus norvegicus. Description: Percent decrease in serum cholesterol relative to OVX control at 10 mg/kg in rat was determined (in vivo). Type of assay: functional.
Settings: not given
The essentials:
as §2
On to `CCSCc1ccc(-c2sc3cc(O)ccc3c2C(=O)c2ccc(OCCN3CCCCC3)cc2)cc1`, for which the Decrease is 63%.

On to `O=C(c1ccc(OCCN2CCCCC2)cc1)c1c(-c2ccc(O)c3ccccc23)sc2cc(O)ccc12`, for which the Decrease came out at 59.9%.

Turning to `CC(C)c1ccc(-c2sc3cc(O)ccc3c2C(=O)c2ccc(OCCN3CCCCC3)cc2)cc1`, the Decrease is reported as 48.5%.

Regarding `O=C(c1ccc(OCCN2CCCCC2)cc1)c1c(-c2ccc(-c3ccccc3)cc2)sc2cc(O)ccc12`, the Decrease worked out at 68.5%.

The subject of a further assay is Rattus norvegicus. Description: Percent protection of bone mineral density in the distal femur of OVX rat at a dose of 1 mg/kg/day. Type of assay: functional.
Settings: not given
The essentials:
as §3
As to `O=C(c1ccc(OCCN2CCCCC2)cc1)c1c(-c2cccc(O)c2)sc2cc(O)ccc12`, the Protection is recorded as 79.7%.

As to `O=C(c1ccc(OCCN2CCCCC2)cc1)c1c(-c2ccc(O)c3ccccc23)sc2cc(O)ccc12`, the Protection is 82.5%.

The test system of another assay is Rattus norvegicus. Description: Percent decrease in serum cholesterol relative to OVX control at 0.1 mg/kg in rat was determined (in vivo). Type of assay: functional.
Settings: not given
The method in brief:
as §2
Take `CCSCc1ccc(-c2sc3cc(O)ccc3c2C(=O)c2ccc(OCCN3CCCCC3)cc2)cc1`: the Decrease is on record as 21.7%.

With `CC(C)c1ccc(-c2sc3cc(O)ccc3c2C(=O)c2ccc(OCCN3CCCCC3)cc2)cc1`, the Decrease is -24.1%.

Consider `O=C(c1ccc(OCCN2CCCCC2)cc1)c1c(-c2ccc(-c3ccccc3)cc2)sc2cc(O)ccc12`, for which the Decrease is given as 12.9%.

Another assay relates to Rattus norvegicus. Nature of the assay: Percent protection of bone mineral density in the distal femur of OVX rat at a dose of 10 mg/kg/day.
Settings: not given
Type of assay: functional. The method in brief: as §3
On to `O=C(c1ccc(OCCN2CCCCC2)cc1)c1c(-c2cccc(O)c2)sc2cc(O)ccc12`, for which the Protection is reported as 44.2%.

In the next assay the test system is Rattus norvegicus. Nature of the assay: Percent decrease in serum cholesterol relative to OVX control at 1 mg/kg in rat. Type of assay: functional.
Settings: not given
The method in brief: as §2
On to `CCSCc1ccc(-c2sc3cc(O)ccc3c2C(=O)c2ccc(OCCN3CCCCC3)cc2)cc1`, for which the Decrease stood at 40.1%.

For the compound `CC(C)c1ccc(-c2sc3cc(O)ccc3c2C(=O)c2ccc(OCCN3CCCCC3)cc2)cc1`, the Decrease came to 47.1%.

As to `O=C(c1ccc(OCCN2CCCCC2)cc1)c1c(-c2ccc(-c3ccccc3)cc2)sc2cc(O)ccc12`, the Decrease is 37%.

The subject of the next assay is Rattus norvegicus. Description: Percent decrease in serum cholesterol relative to OVX control at 1.0 mg/kg in rats.
Settings: not given
Type of assay: functional. The essentials: as §2
`O=C(c1ccc(OCCN2CCCCC2)cc1)c1c(-c2ccc(O)c3ccccc23)sc2cc(O)ccc12`: the Decrease stood at 54.7%.

For `O=C(c1ccc(OCCN2CCCCC2)cc1)c1c(Cc2ccc(O)cc2)sc2cc(O)ccc12`, the Decrease came to 41.7%.

Another assay relates to Rattus norvegicus. Description: Minimum effective dose at which significant increase in uterine weight/body weight in rat was determined (in vivo). Type of assay: functional. As to conditions: read-out: MED. The essentials:
as §1
For the compound `O=C(c1ccc(OCCN2CCCCC2)cc1)c1c(-c2cccc(O)c2)sc2cc(O)ccc12`, the minimal effective dose was > 10 mg/kg.

Turning to `O=C(c1ccc(OCCN2CCCCC2)cc1)c1c(-c2ccc(C(F)(F)F)cc2)sc2cc(O)ccc12`, the minimal effective dose turned out to be 5 mg/kg.

For the compound `CCSCc1ccc(-c2sc3cc(O)ccc3c2C(=O)c2ccc(OCCN3CCCCC3)cc2)cc1`, the minimal effective dose turned out to be 1 mg/kg.

Consider `O=C(c1ccc(OCCN2CCCCC2)cc1)c1c(-c2ccc(O)c3ccccc23)sc2cc(O)ccc12`, for which the minimal effective dose turned out to be 0.1 mg/kg.

On to `CC(C)c1ccc(-c2sc3cc(O)ccc3c2C(=O)c2ccc(OCCN3CCCCC3)cc2)cc1`, for which the minimal effective dose was determined as 0.1 mg/kg.

For the compound `O=C(c1ccc(OCCN2CCCCC2)cc1)c1c(-c2ccc(-c3ccccc3)cc2)sc2cc(O)ccc12`, the minimal effective dose came out at 0.1 mg/kg.

Consider `O=C(c1ccc(OCCN2CCCCC2)cc1)c1c(Cc2ccc(O)cc2)sc2cc(O)ccc12`, for which the minimal effective dose is 5 mg/kg.

For a further assay, the system named is Rattus norvegicus. Description: Eosinophil peroxidase activity expressed as Vmax was determined in rat (in vivo) Eosinophil peroxidase activity expressed as Vmax was determined in rat (in vivo). Type of assay: functional. Details: unit not given here.
Settings: not given
As to `CCSCc1ccc(-c2sc3cc(O)ccc3c2C(=O)c2ccc(OCCN3CCCCC3)cc2)cc1`, the Eosinophil peroxidase activity (Vmax) was found to be 36.9.

As to `O=C(c1ccc(OCCN2CCCCC2)cc1)c1c(-c2ccc(O)c3ccccc23)sc2cc(O)ccc12`, the Eosinophil peroxidase activity (Vmax) was determined as 29.4.

Take `O=C(c1ccc(OCCN2CCCCC2)cc1)c1c(-c2ccc(-c3ccccc3)cc2)sc2cc(O)ccc12`: the Eosinophil peroxidase activity (Vmax) stood at 25.4.
